In ChEMBL document CHEMBL1154511, “Synthesis and biological evaluation of amide derivatives of diflunisal as potential anti-inflammatory agents” (2009):

What was measured:
Assay type in all cases: functional
Mus musculus [1] = experiment: Antiinflammatory activity in mouse assessed as inhibition of xylene-induced ear edema at 40 mg/kg, po
Procedure, shortened: (§1)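 Male and female Kunming mice (20–26 g) given the test substance by the oral route at 40 mg/kg. Percent inhibition was scored in the xylene-induced ear edema model (anti-inflammatory) or the acetic acid-induced writhing model (analgesic).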

Mus musculus [2] = experiment: Analgesic activity in Kunming mouse assessed as inhibition of acetic acid-induced writhing response at 40 mg/kg, po; procedure, shortened: as §1
Mus musculus [3] = experiment: Antiinflammatory activity in orally dosed mouse assessed as inhibition of xylene-induced ear edema; settings: po
Procedure, shortened: (§2)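 Male and female Kunming mice (20–26 g) dosed orally. ED50 was determined in the xylene-induced ear edema model (anti-inflammatory) or the acetic acid-induced writhing model (analgesic).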

Mus musculus [4] = experiment: Analgesic activity in orally dosed Kunming mouse assessed as inhibition of acetic acid-induced writhing response; settings: po; procedure, shortened: as §2
Rattus norvegicus = experiment: Antiinflammatory activity in rat assessed as inhibition of carrageenan-induced paw edema

Row | SMILES | inhibition in vivo at 40 mg/kg (Mus musculus [1]) [%] | inhibition in vivo at 40 mg/kg (Mus musculus [2]) [%] | ED50 (Mus musculus [3]) [mg/kg] | ED50 (Mus musculus [4]) [mg/kg] | ED50 (Rattus norvegicus) [mg/kg]
1 | CN1CCN(C(=O)c2cc(-c3ccc(F)cc3F)ccc2OC(=O)c2ccccc2)CC1 | 27.5 | 88.3 |  |  | 
2 | CC(=O)Oc1ccc(-c2ccc(F)cc2F)cc1C(=O)O | 13.7 | 0 |  |  | 
3 | O=C(Oc1ccc(-c2ccc(F)cc2F)cc1C(=O)O)c1ccccc1 | 16.1 | 7.97 |  |  | 
4 | CC(=O)Oc1ccc(-c2ccc(F)cc2F)cc1C(=O)Nc1cc(C)ccc1C | 22 | 13.2 |  |  | 
5 | Cc1ccccc1NC(=O)c1cc(-c2ccc(F)cc2F)ccc1OC(=O)c1ccccc1 | 21.4 | 20.8 |  |  | 
6 | CCN(CC)C(=O)c1cc(-c2ccc(F)cc2F)ccc1OC(=O)c1ccccc1 | 65.2 | 0 | 25.7 |  | 
7 | CC(=O)Oc1ccc(-c2ccc(F)cc2F)cc1C(=O)NN1CCOCC1 | 0 | 28.5 |  |  | 
8 | CNC(=O)c1cc(-c2ccc(F)cc2F)ccc1OC(=O)c1ccccc1 | 68.9 | 47.5 | 24.2 | 43.8 | 
9 | O=C(Oc1ccc(-c2ccc(F)cc2F)cc1C(=O)Nc1ccccc1)c1ccccc1 | 19.8 | 5.57 |  |  | 
10 | CC(=O)Oc1ccc(-c2ccc(F)cc2F)cc1C(=O)Nc1ccccc1Cl | 41.4 | 11.7 |  |  | 
11 | CC(=O)Oc1ccc(-c2ccc(F)cc2F)cc1C(=O)Nc1ccc(Cl)cc1 | 0 | 29.9 |  |  | 
12 | CC(=O)Oc1ccc(-c2ccc(F)cc2F)cc1C(=O)Nc1ccccc1C | 19.6 | 12.3 |  |  | 
13 | CC(=O)Oc1ccc(-c2ccc(F)cc2F)cc1C(=O)Nc1ccc(C)cc1 | 36.4 | 31 |  |  | 
14 | CC(=O)Oc1ccc(-c2ccc(F)cc2F)cc1C(=O)NCc1ccccc1 | 34.1 | 16.6 |  |  | 
15 | CCNC(=O)c1cc(-c2ccc(F)cc2F)ccc1OC(C)=O | 5.38 | 23.9 |  |  | 
16 | CC(=O)Oc1ccc(-c2ccc(F)cc2F)cc1C(=O)NC1CCCCC1 | 0 | 15.6 |  |  | 
17 | CC(=O)Oc1ccc(-c2ccc(F)cc2F)cc1C(=O)Nc1ccccc1 | 23.2 | 8.9 |  |  | 
18 | CC(=O)Oc1ccc(-c2ccc(F)cc2F)cc1C(=O)Nc1cccc(C)c1 | 12.8 | 19 |  |  | 
19 | CNC(=O)c1cc(-c2ccc(F)cc2F)ccc1OC(C)=O | 48.8 | 29.9 |  |  | 
20 | O=C(O)c1cc(-c2ccc(F)cc2F)ccc1O [DIFLUNISAL] | 39.9 | 8.33 |  |  | 59.6
